Assay results taken from ChEMBL document CHEMBL1135860 (Bioorg Med Chem Lett, 2002).

Assays:
[1] = molecular target: T1, 5-hydroxytryptamine receptor 7 (Homo sapiens, UniProt P34969); assay: Inhibition (at 1 uM) of radioligand [3H]LSD binding to human 5-hydroxytryptamine 7 receptor on HEK293 cells; format: cell-based
In short: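 Human 5-HT7 binding was run with membranes from HEK293 cells expressing the receptor, incubated with 3H-LSD. Clozapine was the standard. Displacement of radioligand was recorded as percent inhibition at 1 µM.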

[2] = molecular target: T1, 5-hydroxytryptamine receptor 7; assay: Binding affinity towards human 5-hydroxytryptamine 7 receptor on HEK293 cells using radioligand [3H]LSD; format: cell-based
In short: (§1)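 Competition binding at human 5-HT7 receptor: membranes prepared from HEK293 cells expressing the receptor were incubated with 3H-LSD and a range of test concentrations. Clozapine was the reference standard. Ki values in nM were determined.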

[3] = molecular target: Muscarinic acetylcholine receptors; M1 & M2 (Homo sapiens) (UniProt P11229+P08172); assay: Percent inhibition (at 1 uM) against Muscarinic acetylcholine receptor M1- Muscarinic acetylcholine receptor M2; format: protein assay
[4] = molecular target: D(1A) dopamine receptor (Homo sapiens) (UniProt P21728); assay: Percent inhibition (at 1 uM) against Dopamine receptor D1
[5] = molecular target: 5-hydroxytryptamine receptor 1B (Homo sapiens) (UniProt P28222); assay: Percent inhibition (at 1 uM) against 5-hydroxytryptamine 1B receptor
[6] = molecular target: T2, 5-hydroxytryptamine receptor 1A (Homo sapiens) (UniProt P08908); assay: Percent inhibition (at 1 uM) against 5-hydroxytryptamine 1A receptor
T2 sequence (whole entry): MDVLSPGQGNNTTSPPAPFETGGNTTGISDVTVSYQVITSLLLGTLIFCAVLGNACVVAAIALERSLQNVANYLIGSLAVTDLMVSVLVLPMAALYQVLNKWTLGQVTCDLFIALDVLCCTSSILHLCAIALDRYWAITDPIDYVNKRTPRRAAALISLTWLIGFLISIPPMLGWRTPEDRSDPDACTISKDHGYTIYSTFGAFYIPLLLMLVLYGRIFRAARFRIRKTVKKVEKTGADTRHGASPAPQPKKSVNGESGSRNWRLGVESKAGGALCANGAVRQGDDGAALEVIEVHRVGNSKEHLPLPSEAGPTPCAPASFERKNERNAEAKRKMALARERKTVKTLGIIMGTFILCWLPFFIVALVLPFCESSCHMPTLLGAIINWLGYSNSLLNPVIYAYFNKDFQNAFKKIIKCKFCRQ

[7] = molecular target: 5-hydroxytryptamine receptor 2A (Homo sapiens) (UniProt P28223); assay: Percent inhibition (at 1 uM) against 5-hydroxytryptamine 2A receptor
[8] = molecular target: D(3) dopamine receptor (Homo sapiens) (UniProt P35462); assay: Percent inhibition (at 1 uM) against Dopamine receptor D3
[9] = molecular target: T3, 5-hydroxytryptamine receptor 1F (Homo sapiens) (UniProt P30939); assay: Percent inhibition (at 1 uM) against 5-hydroxytryptamine 1F receptor
T3 sequence (whole entry): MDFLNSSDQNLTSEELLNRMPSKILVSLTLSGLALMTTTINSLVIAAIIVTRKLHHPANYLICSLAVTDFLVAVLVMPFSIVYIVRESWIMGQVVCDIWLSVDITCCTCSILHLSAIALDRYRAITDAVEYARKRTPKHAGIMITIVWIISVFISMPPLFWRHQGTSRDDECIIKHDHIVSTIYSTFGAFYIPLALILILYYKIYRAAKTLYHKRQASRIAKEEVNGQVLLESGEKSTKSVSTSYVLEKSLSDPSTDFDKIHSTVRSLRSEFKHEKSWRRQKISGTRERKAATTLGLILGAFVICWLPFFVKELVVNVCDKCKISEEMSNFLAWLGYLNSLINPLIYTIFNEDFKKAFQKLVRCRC

[10] = molecular target: D(1B) dopamine receptor (Homo sapiens) (UniProt P21918); assay: Percent inhibition (at 1 uM) against dopamine D5 receptor
[11] = molecular target: 5-hydroxytryptamine receptor 1D (Homo sapiens) (UniProt P28221); assay: Percent inhibition (at 1 uM) against 5-hydroxytryptamine 1D receptor
[12] = molecular target: 5-hydroxytryptamine receptor 6 (Homo sapiens, UniProt P50406); assay: Compound was tested for its binding affinity towards 5-hydroxytryptamine 6 receptor
[13] = molecular target: D(2) dopamine receptor (Homo sapiens) (UniProt P14416); assay: Percent inhibition (at 1 uM) against Dopamine receptor D2
[14] = molecular target: T4, D(4) dopamine receptor (Homo sapiens) (UniProt P21917); assay: Percent inhibition (at 1 uM) against Dopamine receptor D4
T4 sequence (whole entry): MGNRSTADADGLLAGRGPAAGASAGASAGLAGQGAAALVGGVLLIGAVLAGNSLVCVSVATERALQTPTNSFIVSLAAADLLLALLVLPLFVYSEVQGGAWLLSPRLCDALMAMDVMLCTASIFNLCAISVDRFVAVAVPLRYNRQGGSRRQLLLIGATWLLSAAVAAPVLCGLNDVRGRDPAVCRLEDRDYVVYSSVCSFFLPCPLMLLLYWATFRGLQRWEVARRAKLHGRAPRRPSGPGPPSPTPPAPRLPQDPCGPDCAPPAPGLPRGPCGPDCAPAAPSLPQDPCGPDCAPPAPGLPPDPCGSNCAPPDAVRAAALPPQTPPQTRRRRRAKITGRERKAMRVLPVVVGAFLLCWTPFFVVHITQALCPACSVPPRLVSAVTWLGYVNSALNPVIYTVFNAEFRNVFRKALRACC

[15] = molecular target: T5, 5-hydroxytryptamine receptor 2C (Homo sapiens) (UniProt P28335); assay: Percent inhibition (at 1 uM) against 5-hydroxytryptamine 2C receptor
T5 sequence (whole entry): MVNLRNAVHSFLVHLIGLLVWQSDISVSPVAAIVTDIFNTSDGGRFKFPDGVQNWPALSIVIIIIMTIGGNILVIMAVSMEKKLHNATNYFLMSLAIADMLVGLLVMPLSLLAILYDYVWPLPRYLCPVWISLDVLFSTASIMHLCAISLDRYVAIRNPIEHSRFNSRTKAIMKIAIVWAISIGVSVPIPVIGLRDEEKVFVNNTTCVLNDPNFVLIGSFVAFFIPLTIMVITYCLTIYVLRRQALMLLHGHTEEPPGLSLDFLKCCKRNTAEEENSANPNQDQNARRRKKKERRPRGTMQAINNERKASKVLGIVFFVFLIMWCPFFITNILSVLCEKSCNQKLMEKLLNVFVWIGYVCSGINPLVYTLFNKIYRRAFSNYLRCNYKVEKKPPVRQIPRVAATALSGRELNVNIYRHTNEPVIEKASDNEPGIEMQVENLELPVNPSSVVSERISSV

[16] = molecular target: T1, 5-hydroxytryptamine receptor 7; assay: Compound was tested for its binding affinity towards human 5-hydroxytryptamine 7 receptor from HEK293 cells using radioligand [3H]LSD; format: cell-based; in short: as §1

T1 sequence (P34969 whole entry): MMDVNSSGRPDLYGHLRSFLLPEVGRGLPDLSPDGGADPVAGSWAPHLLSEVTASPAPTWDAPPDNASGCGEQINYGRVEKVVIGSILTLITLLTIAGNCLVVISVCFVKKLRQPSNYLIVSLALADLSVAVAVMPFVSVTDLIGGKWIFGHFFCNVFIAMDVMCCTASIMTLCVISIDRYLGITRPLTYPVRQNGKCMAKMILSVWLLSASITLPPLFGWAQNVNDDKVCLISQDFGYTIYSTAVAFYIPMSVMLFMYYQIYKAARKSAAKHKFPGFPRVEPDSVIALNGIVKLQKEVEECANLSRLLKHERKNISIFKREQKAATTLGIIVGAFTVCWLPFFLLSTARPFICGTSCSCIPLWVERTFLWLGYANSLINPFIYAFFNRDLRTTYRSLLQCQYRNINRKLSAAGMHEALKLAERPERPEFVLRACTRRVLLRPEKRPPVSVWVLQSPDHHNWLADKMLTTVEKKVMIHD
D(1B) dopamine receptor (Homo sapiens), sequence (P21918 whole entry): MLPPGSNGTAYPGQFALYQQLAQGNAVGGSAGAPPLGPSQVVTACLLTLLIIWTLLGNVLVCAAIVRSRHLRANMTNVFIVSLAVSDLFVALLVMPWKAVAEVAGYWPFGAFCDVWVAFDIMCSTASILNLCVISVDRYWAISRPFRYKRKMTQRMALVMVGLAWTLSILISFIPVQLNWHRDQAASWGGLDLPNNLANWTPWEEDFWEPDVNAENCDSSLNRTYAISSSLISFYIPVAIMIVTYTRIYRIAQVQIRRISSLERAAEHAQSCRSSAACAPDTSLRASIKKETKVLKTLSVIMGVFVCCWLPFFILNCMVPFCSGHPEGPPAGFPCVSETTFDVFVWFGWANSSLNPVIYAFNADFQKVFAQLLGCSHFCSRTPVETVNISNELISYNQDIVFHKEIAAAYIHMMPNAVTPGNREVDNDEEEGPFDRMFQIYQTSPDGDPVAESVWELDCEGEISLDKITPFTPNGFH
5-hydroxytryptamine receptor 1D (Homo sapiens), sequence (P28221 whole entry): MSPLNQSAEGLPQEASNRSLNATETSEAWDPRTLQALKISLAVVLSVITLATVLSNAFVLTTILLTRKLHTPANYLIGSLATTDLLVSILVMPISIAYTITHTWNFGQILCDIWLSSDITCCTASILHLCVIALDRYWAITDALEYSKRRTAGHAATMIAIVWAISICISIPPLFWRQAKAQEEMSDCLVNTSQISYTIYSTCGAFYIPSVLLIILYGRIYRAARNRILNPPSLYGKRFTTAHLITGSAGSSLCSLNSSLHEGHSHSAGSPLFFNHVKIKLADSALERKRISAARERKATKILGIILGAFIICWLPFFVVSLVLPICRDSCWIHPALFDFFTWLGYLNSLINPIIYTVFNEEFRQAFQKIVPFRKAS
D(3) dopamine receptor (Homo sapiens), sequence (P35462 whole entry): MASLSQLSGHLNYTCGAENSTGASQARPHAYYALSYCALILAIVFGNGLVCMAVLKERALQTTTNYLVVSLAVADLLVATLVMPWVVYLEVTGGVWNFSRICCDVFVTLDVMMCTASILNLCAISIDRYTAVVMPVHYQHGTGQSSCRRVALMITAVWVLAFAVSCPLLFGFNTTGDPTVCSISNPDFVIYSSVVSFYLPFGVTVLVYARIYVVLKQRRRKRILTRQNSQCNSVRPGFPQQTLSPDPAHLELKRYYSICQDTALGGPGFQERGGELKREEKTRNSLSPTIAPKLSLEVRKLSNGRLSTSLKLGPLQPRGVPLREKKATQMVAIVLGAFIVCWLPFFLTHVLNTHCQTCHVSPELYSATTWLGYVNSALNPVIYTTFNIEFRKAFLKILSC
D(1A) dopamine receptor (Homo sapiens), sequence (P21728 whole entry): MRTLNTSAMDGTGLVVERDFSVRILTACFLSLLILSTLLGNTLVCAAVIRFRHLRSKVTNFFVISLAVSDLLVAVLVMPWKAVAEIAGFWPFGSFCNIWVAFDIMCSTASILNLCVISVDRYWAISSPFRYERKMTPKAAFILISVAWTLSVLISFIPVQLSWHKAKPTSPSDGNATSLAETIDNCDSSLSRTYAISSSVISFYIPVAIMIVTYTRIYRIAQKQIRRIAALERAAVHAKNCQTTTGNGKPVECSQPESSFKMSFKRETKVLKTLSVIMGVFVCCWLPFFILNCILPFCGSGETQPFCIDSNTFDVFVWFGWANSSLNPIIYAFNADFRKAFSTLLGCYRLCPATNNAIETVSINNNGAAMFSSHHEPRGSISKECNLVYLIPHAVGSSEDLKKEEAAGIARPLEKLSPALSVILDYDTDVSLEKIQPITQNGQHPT
D(2) dopamine receptor (Homo sapiens), sequence (P14416 whole entry): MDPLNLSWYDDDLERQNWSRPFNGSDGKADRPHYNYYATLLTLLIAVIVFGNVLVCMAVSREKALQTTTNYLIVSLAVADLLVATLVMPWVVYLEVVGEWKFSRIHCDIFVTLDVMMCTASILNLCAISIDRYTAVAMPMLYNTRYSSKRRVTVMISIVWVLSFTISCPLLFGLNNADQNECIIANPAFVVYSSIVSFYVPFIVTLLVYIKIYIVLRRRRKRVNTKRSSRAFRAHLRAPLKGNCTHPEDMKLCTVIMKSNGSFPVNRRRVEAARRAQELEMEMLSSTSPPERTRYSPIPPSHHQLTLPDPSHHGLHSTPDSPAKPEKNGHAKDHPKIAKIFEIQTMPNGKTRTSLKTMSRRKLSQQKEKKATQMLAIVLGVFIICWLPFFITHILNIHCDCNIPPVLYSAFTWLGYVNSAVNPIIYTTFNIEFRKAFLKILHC
5-hydroxytryptamine receptor 2A (Homo sapiens), sequence (P28223 whole entry): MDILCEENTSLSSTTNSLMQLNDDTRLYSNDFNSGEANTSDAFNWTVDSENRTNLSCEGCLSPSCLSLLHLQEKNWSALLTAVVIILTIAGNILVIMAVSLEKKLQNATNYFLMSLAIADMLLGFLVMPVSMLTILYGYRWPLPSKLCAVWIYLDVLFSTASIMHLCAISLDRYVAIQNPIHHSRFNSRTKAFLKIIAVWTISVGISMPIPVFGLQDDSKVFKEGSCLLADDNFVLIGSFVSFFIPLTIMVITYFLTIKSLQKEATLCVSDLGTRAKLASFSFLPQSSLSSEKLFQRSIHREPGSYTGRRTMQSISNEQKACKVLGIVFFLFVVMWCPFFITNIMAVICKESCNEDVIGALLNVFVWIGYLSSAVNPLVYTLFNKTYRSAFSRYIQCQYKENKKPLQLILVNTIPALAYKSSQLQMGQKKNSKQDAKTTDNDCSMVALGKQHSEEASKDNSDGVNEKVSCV
5-hydroxytryptamine receptor 6, sequence (P50406 whole entry): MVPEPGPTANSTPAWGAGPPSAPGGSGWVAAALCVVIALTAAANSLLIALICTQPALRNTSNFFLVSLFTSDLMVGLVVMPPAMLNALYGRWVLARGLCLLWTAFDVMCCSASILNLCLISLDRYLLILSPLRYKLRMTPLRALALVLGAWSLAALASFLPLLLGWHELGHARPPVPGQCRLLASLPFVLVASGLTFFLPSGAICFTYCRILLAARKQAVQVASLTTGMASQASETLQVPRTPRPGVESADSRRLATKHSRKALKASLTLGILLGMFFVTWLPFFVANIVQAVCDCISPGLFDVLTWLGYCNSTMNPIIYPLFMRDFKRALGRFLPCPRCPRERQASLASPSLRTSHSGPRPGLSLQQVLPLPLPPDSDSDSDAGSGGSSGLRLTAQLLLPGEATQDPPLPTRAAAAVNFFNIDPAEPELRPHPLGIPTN
5-hydroxytryptamine receptor 1B (Homo sapiens), sequence (P28222 whole entry): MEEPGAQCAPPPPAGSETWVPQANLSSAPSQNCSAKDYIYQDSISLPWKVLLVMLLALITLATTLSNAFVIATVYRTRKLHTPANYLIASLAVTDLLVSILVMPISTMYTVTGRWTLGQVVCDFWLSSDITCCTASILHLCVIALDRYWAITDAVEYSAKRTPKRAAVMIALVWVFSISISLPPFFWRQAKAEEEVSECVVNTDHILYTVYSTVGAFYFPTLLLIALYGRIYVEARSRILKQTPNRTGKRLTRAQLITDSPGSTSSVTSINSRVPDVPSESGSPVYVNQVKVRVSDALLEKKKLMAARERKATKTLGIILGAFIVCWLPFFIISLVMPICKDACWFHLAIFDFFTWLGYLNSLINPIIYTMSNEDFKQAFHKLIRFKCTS

| Structure (SMILES) | inhibition [1] | Ki [2] | other results |
| --- | --- | --- | --- |
| C#Cc1ccc2ccn(CCN3CCCN(C)CC3)c2c1 | 79% | 140 nM |  |
| CCc1ccc2ccn(CCN3CCCN(C)CC3)c2c1 | 66% | 166 nM |  |
| C=C(C)c1ccc2ccn(CCN3CCCN(C)CC3)c2c1 | 72% | 70 nM |  |
| Cc1cccc(S(=O)(=O)N(C)[C@H](C)CCN2CCC(C)CC2)c1 [SB-258719] |  |  | Ki ([2]; hek293): 32 nM |
| Cc1ccc2ccn(CCN3CCCN(C)CC3)c2c1 | 62% | 125 nM |  |
| CC(C)(C)CN1CCCN(CCn2ccc3ccc(Br)cc32)CC1 | 70% | 163 nM |  |
| Cc1cccc(C#N)c1-c1cccc2c1-c1cccc3c1[C@@H](C2)N(C)CC3 |  | 1 nM |  |
| COc1ccc2ccn(CCN3CCCN(C)CC3)c2c1 | 50% | 1570 nM |  |
| C[C@H](Nc1nc(N)nc(NC[C@H]2C[C@@H]2c2ccc(F)cc2)n1)c1ccccc1 |  |  | IC50 [16]: < 50 nM |
| CN1CCCN(CCn2ccc3ccc(F)cc32)CC1 | 60% | 288 nM |  |
| CC(C)c1ccc2ccn(CCN3CCCN(C)CC3)c2c1 | 72% | 145 nM |  |
| CN1CCCN(CCn2ccc3ccc(N)cc32)CC1 | 0% |  |  |
| C=Cc1ccc2ccn(CCN3CCCN(C)CC3)c2c1 | 79% | 109 nM |  |
| CN1CCCN(CCn2ccc3ccc(O)cc32)CC1 | 28% |  |  |
| CN1CCCN(CCn2ccc3cc(Br)ccc32)CC1 | 65% | 88 nM |  |
| CN1CCCN(CCn2ccc3c(Br)cccc32)CC1 | 33% |  |  |
| CN1CCCN(CCn2ccc3ccc(-c4cccnc4)cc32)CC1 | 35% |  |  |
| CN1CCCN(CCn2ccc3ccc(C(N)=O)cc32)CC1 | 33% |  |  |
| CN1CCCN(CCn2ccc3ccc([N+](=O)[O-])cc32)CC1 | 72% | 139 nM |  |
| CC1CN(CCn2ccc3ccc(Br)cc32)CC(C)N1 (stereo not given) | 26% |  |  |
| CN1CCCN(CCn2ccc3ccc(C(C)(C)O)cc32)CC1 | 6% |  |  |
| CN1CCCN(CCn2ccc3cccc(Br)c32)CC1 | 18% |  |  |
| CN1CCCN(CCn2ccc3ccc(Cl)cc32)CC1 | 85% | 34 nM |  |
| Brc1ccc2ccn(CCN3CCCN(c4ccccc4)CC3)c2c1 | 18% |  |  |
| CN1CCCN(CCn2ccc3ccc(C(F)(F)F)cc32)CC1 | 89% | 23 nM |  |
| CN1CCCN(CCn2ccc3ccc(-c4ccsc4)cc32)CC1 | 68% | 109 nM |  |
| CN1CCCN(CCn2ccc3ccc(OCc4ccccc4)cc32)CC1 | 28% | 182 nM |  |

More lines, main results first:

| inhibition [1] | Ki [2] | Structure (SMILES) | other results |
| --- | --- | --- | --- |
| 95% | 9 nM | Brc1ccc2ccn(CCN3CCCN(CC4CC4)CC3)c2c1 |  |
| 99% | 3 nM | Brc1ccc2ccn(CCN3CCCN4CCCCC4C3)c2c1 (stereo not given) | inhibition [3]: 35%; inhibition [4]: 2%; inhibition [5]: 0%; inhibition [6]: 1%; inhibition [7]: 20%; inhibition [8]: 27%; inhibition [9]: 0%; inhibition [10]: 17%; inhibition [11]: 0%; Ki [12]: 4070 nM; inhibition [13]: 15%; inhibition [14]: 4%; inhibition [15]: 26% |
| 72% |  | Brc1ccc2ccn(CCN3CCN4CCCC4C3)c2c1 (stereo not given) |  |
| 92% | 14 nM | CC(C)N1CCCN(CCn2ccc3ccc(Br)cc32)CC1 |  |
| 52% |  | CC1CN(CCn2ccc3ccc(Br)cc32)CCN1 (stereo not given) |  |
| 77% |  | Brc1ccc2ccn(CCN3CCCNCC3)c2c1 |  |
|  | 10 nM | Clc1ccc2ccn(CCN3CCCN4CCCCC4C3)c2c1 (stereo not given) |  |
| 96% | 16 nM | Brc1ccc2ccn(CCN3CCCN(C4CC4)CC3)c2c1 |  |
| 13% |  | Brc1cccc2ccn(CCN3CCN4CCCCC4C3)c12 (stereo not given) |  |
| 93% | 31 nM | CN1CCCN(CCn2ccc3ccc(Br)cc32)CC1 |  |
| 43% |  | Brc1cccc2c1ccn2CCN1CCN2CCCCC2C1 (stereo not given) |  |
| 65% | 158 nM | Brc1ccc2c(ccn2CCN2CCN3CCCCC3C2)c1 (stereo not given) |  |
| 78% | 70 nM | Brc1ccc2ccn(CCN3CCN4CCCCC4C3)c2c1 (stereo not given) |  |
| 98% | 10 nM | Brc1ccc2ccn(CCN3CCCN(C4CCCC4)CC3)c2c1 |  |
| 71% |  | Brc1ccc2ccn(CCN3CCC4CCCCN4CC3)c2c1 (stereo not given) |  |
|  | 7 nM | FC(F)(F)c1ccc2ccn(CCN3CCCN4CCCCC4C3)c2c1 (stereo not given) |  |
| 36% |  | Brc1ccc2ccn(CCN3CCN(C4CCCCC4)CC3)c2c1 |  |
| 61% |  | Brc1ccc2ccn(CCN3CCNCC3)c2c1 |  |
| 96% | 17 nM | Brc1ccc2ccn(CCN3CCCN(C4CCCCC4)CC3)c2c1 |  |
| 95% | 37 nM | CC(C)CN1CCCN(CCn2ccc3ccc(Br)cc32)CC1 |  |
